Assay results from ChEMBL document CHEMBL1165904, “Design, synthesis and 3D-QSAR of beta-carboline derivatives as potent antitumor agents” (Eur J Med Chem, 2010).

Tests used:
Format in all cases: functional, cell-based
Bel-7402 = test: Cytotoxicity against human Bel7402 cells by MTT assay
Summary of the method: (§1)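 Tumour cells cultured in RPMI-1640 with 10% (v/v) fetal calf serum plus penicillin and streptomycin, at 37 °C, humidified 5% CO2. Compounds from DMSO stocks; final DMSO in medium 2% (v/v) or lower. Assay in 96-well microtitre cultures with MTT staining. IC50 taken as concentration causing 50% growth inhibition relative to untreated cells.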

HeLa = test: Cytotoxicity against human HeLa cells by MTT assay; summary of the method: as §1
MCF7 = test: Cytotoxicity against human MCF7 cells by MTT assay; summary of the method: as §1
BGC-823 = test: Cytotoxicity against human BGC823 cells by MTT assay; summary of the method: as §1
HepG2 = test: Cytotoxicity against human HepG2 cells by MTT assay; summary of the method: as §1

Row | Structure (SMILES) | IC50 (Bel-7402) [µM] | IC50 (HeLa) [µM] | IC50 (MCF7) [µM] | IC50 (BGC-823) [µM] | IC50 (HepG2; read-out: IC50) [µM] | IC50 (HepG2; read-out: pIC50 (converted)) [µM]
1 | CCCCOc1ccc2c3ccnc(C)c3n(CC(C)C)c2c1 | 42.5 | 20.8 | 7.2 | 12.1 | 12.1 | 12
2 | CCOC(=O)c1cc2c3ccccc3n(Cc3ccc(F)cc3)c2cn1 | > 200 | > 200 | > 200 | > 200 | > 200 | 
3 | O=C(NCCO)c1cc2c3ccccc3n(Cc3ccc(F)cc3)c2cn1 | > 200 | > 200 | > 200 | > 200 | > 200 | 
4 | COc1ccc2c(c1)[nH]c1c(C)[n+](Cc3ccccc3)ccc12 | 64.2 | 77.6 | 76.2 | 67.4 | 54.6 | 55
5 | CCCCn1c2ccccc2c2cc(CO)nc(C)c21 | 122 | 100 | 107 | 127 | 128 | 129
6 | CCCCn1c2ccccc2c2cc(C=O)nc(C)c21 | 123 | 169 | 154 | > 200 | 143 | 145
7 | CCCCn1c2ccccc2c2cc(C(=O)NCCO)nc(-c3cc(OC)c(OC)c(OC)c3)c21 | > 200 | > 200 | 105 |  |  | 
8 | Cc1nccc2c3ccc(OCc4ccccc4)cc3n(CC(C)C)c12 | 26.8 | 50.5 | 54.1 | 36 | 22.2 | 22.4
9 | Cc1nccc2c3ccc(OC(C)C)cc3n(CCCc3ccccc3)c12 | 36.2 | 48.6 | 45.3 | 16.3 | 14.6 | 14.5
10 | CCCC[n+]1ccc2c(c1)[nH]c1ccccc12 | 302 | 130 | 338 | 326 | 94 | 93.3
11 | c1ccc(C[n+]2ccc3c(c2)[nH]c2ccccc23)cc1 | 65.1 | 85.4 | 91.3 | 91.8 | 77.3 | 77.6
12 | CCOc1ccc2c3ccnc(C)c3n(CC)c2c1 | 27.4 | 30.7 | 14.4 | 57.1 | 68.9 | 69.2
13 | CCn1c2cc(OCc3c(F)c(F)c(F)c(F)c3F)ccc2c2ccnc(C)c21 | 241 | 258 | 103 | 238 | 236 | 234
14 | CCCCn1c2cc(OCC)ccc2c2ccnc(C)c21 | 36.1 | 32.1 | 12 | 37.2 | 43.3 | 43.7
15 | CCCCn1c2cc(OC(C)C)ccc2c2ccnc(C)c21 | 26.8 | 21.2 | 19.5 | 19.1 | 30.2 | 30.2
16 | CCCCCCCCCCOc1ccc2c3ccnc(C)c3n(CCCC)c2c1 | 18.8 | 106 | 62.7 | 28.4 | 127 | 126
17 | Cc1c2[nH]c3ccccc3c2cc[n+]1CCCc1ccccc1 | 20.5 | 49.8 | 23.8 | 3.5 | 33 | 33.1
18 | c1ccc(CCC[n+]2ccc3c(c2)[nH]c2ccccc23)cc1 | 24.6 | 44.3 | 5.7 | 7.1 | 44.6 | 44.7
19 | CCn1c2cc(O)ccc2c2ccnc(C)c21 | 165 | 70.3 | 106 | 160 | 134 | 135
20 | Cc1c2[nH]c3ccccc3c2cc[n+]1Cc1ccccc1 | 74 | 69.2 | 89.2 | 77.4 | 69.5 | 69.2
21 | O=C(NCCO)c1cc2c3ccccc3n(CCCc3ccccc3)c2cn1 | > 200 | > 200 | > 200 | > 200 | > 200 | 
22 | OCc1cc2c3ccccc3n(Cc3ccc(F)cc3)c2cn1 | > 200 | > 200 | > 200 | > 200 | > 200 | 
23 | CCCCn1c2ccccc2c2cc(C(=O)NCCN)ncc21 | 115 | 26.9 | 18.5 | 53.2 | 82.9 | 83.2
